Published values from different studies.
Compare with care: the assays were run in different laboratories.
Target: Tyrosine-protein kinase Fes/Fps (FES, Homo sapiens, UniProt P07332)

SMILES	test	setting	remaining binding [%]
c1cnn2ncc(-c3ccnc(N4CCC45COC5)n3)c2c1	binding	1 µM	95
Cn1nc(C(=O)NCc2ccc(C(=O)O)cc2)cc1-c1ccc2[nH]ccc2c1	cell-free assay, competition with immobilised ligand	0.1 µM	95
Nc1ncc2c(n1)-c1c([nH]c3ccc(C#CC4CC4)cc13)CCCC2	binding, competition with immobilised ligand	1 µM	100
Cc1c[nH]c2nccc(Oc3c(F)cc(Nc4cc(Cl)nc(N)n4)cc3F)c12	cell-free assay, competition with immobilised ligand	0.1 µM	100
N[C@H]1CCN(c2nccc(-c3cnn4ncccc34)n2)C1	binding	1 µM	100
O=C(c1ccc(Nc2ncc(Cl)c(-c3cc4ccccc4s3)n2)cc1)N1CCC(N2CCCC2)CC1	binding, competition with immobilised ligand	1 µM	74
O=C(NCC1CCOCC1)c1n[nH]cc1NC(=O)c1c(F)cccc1F	binding, competition with immobilised ligand	1 µM	100
C=CC(=O)N1CCC(C(=O)NCC(=O)N2CCN(c3nc(-c4cnc(N)nc4C(F)F)nc(N4CCOCC4)n3)CC2)CC1	binding, competition with immobilised ligand	1 µM	100
CN(C)c1ncc(F)c(-c2cnn3ncccc23)n1	binding	1 µM	87
CN(C)C(=O)Cn1cc(-c2nc([C@@](C)(c3ccc(-c4cnc(N)nc4)cc3)C3CC3)no2)cn1	cell-free assay, competition with immobilised ligand	1 µM	100
c1cncc(-c2cccc(Nc3nccc(NC4CCCCC4)n3)c2)c1	binding, competition with immobilised ligand	10 µM	80
CNC(=O)Nc1ccc2c(c1)[C@@]1(CC2)OC(=O)N(CC(=O)N(Cc2ccc(F)cc2)[C@@H](C)C(F)(F)F)C1=O	cell-free assay, competition with immobilised ligand	1 µM	85
COc1cnc(Nc2cccc(S(N)(=O)=O)c2)nc1N1CCN(c2ccccc2)C(=O)C1	binding, competition with immobilised ligand	1 µM	100
Cc1c(NC(=O)c2cc(C(N)=O)nc3cc(F)ccc23)c(C(F)(F)F)nn1Cc1ccc(C(C)(C)C)cc1	cell-free assay, competition with immobilised ligand	1 µM	100
CN(C)c1nccc(-c2cnn3ncccc23)n1	binding	1 µM	100
O=C(NCCCN1CCOCC1)c1ccc(Nc2nccc(-c3cc4ccccc4s3)n2)cc1	binding, competition with immobilised ligand	1 µM	85
CS(=O)(=O)N1CCCC(NC(=O)[C@H](CCC2CCCCC2)NC(=O)c2ccc(CNc3ncnc4c3nnn4-c3ccccc3)cc2)C1 (stereo partly shown)	cell-free assay, competition with immobilised ligand	0.1 µM	87
COc1cnc(Nc2cccc(S(N)(=O)=O)c2)nc1N1CCN(c2ccccc2)CC1	binding, competition with immobilised ligand	1 µM	100
COc1ccnn2ncc(-c3ccnc(N(C)C)n3)c12	binding	1 µM	75
O=C(O)[C@H]1[C@H](Cn2nnc3ccccc3c2=O)CC[C@@H]1C(=O)c1ccc(OCCC2CCOCC2)cc1	cell-free assay, competition with immobilised ligand	1 µM	100
C[C@@H]1CCN(c2nccc(-c3cnn4ncccc34)n2)C1	binding	1 µM	100
Cc1cnc(Nc2ccc(C(=O)N3CCC(N4CCCC4)CC3)cc2)nc1-c1cc2ccccc2s1	binding, competition with immobilised ligand	1 µM	52
